Data taken from ChEMBL document CHEMBL1124617, “Approaches to isozyme-specific inhibitors. 16. A novel methyl-C5' covalent adduct of L-ethionine and beta,gamma-imido-ATP as a potent multisubstrate inhibitor of rat methionine adenosyltransferases” (J Med Chem, 1989).

Columns and labels:
Format in all cases: protein assay
[1] = target: T1, S-adenosylmethionine synthetase (MAT 1 and MAT 2) (Rattus norvegicus, UniProt P13444+P18298); assay: Compound was tested for inhibition constant with kidney form of M-T variants of Rat methionine adenosyltransferase when ATP was the variable substrate
[2] = target: T1, S-adenosylmethionine synthetase (MAT 1 and MAT 2); assay: Compound was tested for inhibition constant with kidney form of M-T variants of Rat methionine adenosyltransferase when Methionine was the variable substrate
[3] = target: T1, S-adenosylmethionine synthetase (MAT 1 and MAT 2); assay: Compound was tested for inhibition constant with kidney form of M-2 variants of Rat methionine adenosyltransferase when Methionine was the variable substrate
Procedure, shortened: (§1)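 Rat M-2 (normal tissue) isozyme. With methionine as the variable substrate, MgATP was fixed at 2 mM. With MgATP as the variable substrate, methionine was fixed at 60 µM. The MgATP KM was 0.14 mM. Ki values come from kinetic analysis of inhibition against each substrate.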

[4] = target: T1, S-adenosylmethionine synthetase (MAT 1 and MAT 2); assay: Compound was tested for inhibition constant with kidney form of M-2 variants of Rat methionine adenosyltransferase when ATP was the variable substrate; procedure, shortened: as §1

| Ki [1] [nM] | Ki [2] [nM] | Ki [3] [nM] | Ki [4] [nM] | SMILES |
| --- | --- | --- | --- | --- |
| 210 | 670 | 650 | 130 | Nc1ncnc2c1ncn2[C@@H]1O[C@H]([C@H](CSCCC(N)C(=O)O)OP(=O)(O)OP(=O)(O)NP(=O)(O)O)[C@@H](O)[C@H]1O (some centres not stated) |
| 160 | 1100 | 2100 | 110 | Nc1ncnc2c1ncn2[C@@H]1O[C@H]([C@@H](CCSCCC(N)C(=O)O)OP(=O)(O)OP(=O)(O)NP(=O)(O)O)[C@@H](O)[C@H]1O (some centres not stated) |
| 410 | 2700 | 5400 | 270 | Nc1ncnc2c1ncn2[C@@H]1O[C@H]([C@H](CCSCCC(N)C(=O)O)OP(=O)(O)OP(=O)(O)NP(=O)(O)O)[C@@H](O)[C@H]1O (some centres not stated) |
